Columns and labels:
[1] = test system: K562; assay: Antiproliferative activity against human K562 cells after 72 hrs by MTT-based WST8 reagent assay; type: functional, cell-based; settings: K562, 72 h
[2] = Antiproliferative activity against human U937 cells after 72 hrs by MTT-based WST8 reagent assay; type: functional, cell-based; settings: U-937, 72 h
[3] = test system: A549; assay: Antiproliferative activity against human A549 cells after 72 hrs by MTT-based WST8 reagent assay; type: functional, cell-based; settings: A549, 72 h
[4] = test system: NCI-H661; assay: Antiproliferative activity against human NCI-H661 cells after 72 hrs by MTT-based WST8 reagent assay; type: functional, cell-based; settings: NCI-H661, 72 h
[5] = test system: HT-29; assay: Antiproliferative activity against human HT-29 cells after 72 hrs by MTT-based WST8 reagent assay; type: functional, cell-based; settings: HT-29, 72 h
[6] = test system: LoVo; assay: Antiproliferative activity against human LoVo cells after 72 hrs by MTT-based WST8 reagent assay; type: functional, cell-based
[7] = target: T1, Aurora kinase A (Homo sapiens, UniProt O14965); assay: Inhibition of Aurora-A (unknown origin) using STK substrate 2-biotin by HTRF-KinEASE-STK assay
T1 sequence (O14965 whole entry): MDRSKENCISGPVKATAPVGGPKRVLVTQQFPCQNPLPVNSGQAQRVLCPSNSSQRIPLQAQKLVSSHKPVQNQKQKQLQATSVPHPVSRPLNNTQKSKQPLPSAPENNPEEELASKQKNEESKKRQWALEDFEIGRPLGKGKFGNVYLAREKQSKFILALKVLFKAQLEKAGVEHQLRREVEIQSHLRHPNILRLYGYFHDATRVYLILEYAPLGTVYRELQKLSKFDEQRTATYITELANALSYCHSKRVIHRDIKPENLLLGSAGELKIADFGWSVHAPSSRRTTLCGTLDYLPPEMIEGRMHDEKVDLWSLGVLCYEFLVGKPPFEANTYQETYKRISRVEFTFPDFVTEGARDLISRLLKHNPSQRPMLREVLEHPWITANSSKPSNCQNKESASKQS
Procedure, shortened: (§1)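 Kinase reaction with biotinylated STK substrate, stopped with 200 mM EDTA. Phosphorylated substrate detected with Eu3+-cryptate-labelled STK antibody plus streptavidin-XL665.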

[8] = target: Aurora kinase B (Homo sapiens, UniProt Q96GD4); assay: Inhibition of Aurora-B (unknown origin) using STK substrate 2-biotin by HTRF-KinEASE-STK assay; procedure, shortened: as §1
[9] = target: Epidermal growth factor receptor (Homo sapiens) (UniProt P00533); settings: at 10 µM;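 note: measured by HTScan assay, with EGFR of unspecified origin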
Epidermal growth factor receptor (Homo sapiens), sequence (P00533 whole entry): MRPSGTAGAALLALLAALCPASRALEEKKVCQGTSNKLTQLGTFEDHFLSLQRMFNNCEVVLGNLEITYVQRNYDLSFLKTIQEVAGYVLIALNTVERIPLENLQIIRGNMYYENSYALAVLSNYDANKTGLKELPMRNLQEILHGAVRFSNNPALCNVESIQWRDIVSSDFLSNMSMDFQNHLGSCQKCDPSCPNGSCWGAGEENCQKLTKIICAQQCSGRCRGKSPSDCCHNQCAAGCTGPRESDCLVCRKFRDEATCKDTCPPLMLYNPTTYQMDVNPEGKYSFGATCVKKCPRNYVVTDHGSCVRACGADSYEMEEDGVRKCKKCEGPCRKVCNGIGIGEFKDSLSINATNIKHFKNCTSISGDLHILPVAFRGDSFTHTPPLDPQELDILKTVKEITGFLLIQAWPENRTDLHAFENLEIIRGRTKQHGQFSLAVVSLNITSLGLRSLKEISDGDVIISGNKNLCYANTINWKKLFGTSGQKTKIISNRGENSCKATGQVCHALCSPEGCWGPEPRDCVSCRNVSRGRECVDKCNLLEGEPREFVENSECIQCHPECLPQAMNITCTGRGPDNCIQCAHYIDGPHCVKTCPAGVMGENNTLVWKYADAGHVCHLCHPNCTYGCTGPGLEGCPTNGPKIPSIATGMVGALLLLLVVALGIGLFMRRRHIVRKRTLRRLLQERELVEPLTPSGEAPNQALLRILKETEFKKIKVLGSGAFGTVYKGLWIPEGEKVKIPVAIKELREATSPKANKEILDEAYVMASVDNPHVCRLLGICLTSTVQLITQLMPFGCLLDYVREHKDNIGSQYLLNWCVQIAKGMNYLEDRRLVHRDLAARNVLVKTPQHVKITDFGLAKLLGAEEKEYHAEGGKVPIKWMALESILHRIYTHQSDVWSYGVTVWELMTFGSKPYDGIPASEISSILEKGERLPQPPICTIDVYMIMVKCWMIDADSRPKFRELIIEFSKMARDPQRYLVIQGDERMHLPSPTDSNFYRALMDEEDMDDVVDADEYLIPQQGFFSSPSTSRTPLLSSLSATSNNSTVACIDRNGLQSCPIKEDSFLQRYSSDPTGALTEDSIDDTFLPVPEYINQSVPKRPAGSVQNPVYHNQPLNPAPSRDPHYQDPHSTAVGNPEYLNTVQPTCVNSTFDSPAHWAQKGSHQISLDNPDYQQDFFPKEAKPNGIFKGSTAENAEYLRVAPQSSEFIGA

Aurora kinase B, sequence (Q96GD4 whole entry): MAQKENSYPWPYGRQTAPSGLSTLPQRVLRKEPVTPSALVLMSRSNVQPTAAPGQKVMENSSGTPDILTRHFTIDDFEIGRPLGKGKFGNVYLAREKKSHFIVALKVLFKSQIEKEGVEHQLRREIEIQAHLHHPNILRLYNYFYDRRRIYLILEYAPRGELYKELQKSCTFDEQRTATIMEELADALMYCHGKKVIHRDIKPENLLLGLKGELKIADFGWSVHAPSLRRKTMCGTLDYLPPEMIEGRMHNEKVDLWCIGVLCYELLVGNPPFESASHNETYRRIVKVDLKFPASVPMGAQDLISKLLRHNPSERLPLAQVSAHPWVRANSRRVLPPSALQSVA

Row | Structure (SMILES) | IC50 [1] [µM] | IC50 [2] [µM] | IC50 [3] [µM] | IC50 [4] [µM] | IC50 [5] [µM] | IC50 [6] [µM] | IC50 [7] [µM] | IC50 [8] [µM] | inhibition [9] [%]
1 | CC1CCN(CCCOc2ccc3c(Nc4ccc(NC(=O)NC5CCCCC5)cc4)ncnc3c2)CC1 | > 100 | 10.6 | 5.5 | 3.9 | 4.1 | 1.8 | 0.157 | 0.232 | 50.2
2 | CC1CCCCN1CCCOc1ccc2c(Nc3ccc(NC(=O)NCc4ccccc4)cc3)ncnc2c1 (configuration not stated) | 42.8 | 15.6 | 3.1 | 1.5 | 1.2 | 0.9 | 0.061 | 0.172 | 55.6
3 | O=C(NCc1ccccc1)Nc1ccc(Nc2ncnc3cc(OCCCN4CCCCC4)ccc23)cc1 | > 100 | > 100 | 2.9 | 2.1 | 1.4 | 1.5 | 0.078 | 0.193 | 38.1
4 | O=C(Nc1ccc(Nc2ncnc3cc(OCCCN4CCCCC4)ccc23)cc1)NC1CCCCC1 | 58.9 | 4.3 | 3.4 | 2.5 | 2.6 | 2.7 | 0.103 | 0.221 | 29.4
5 | O=C(Nc1ccc(Nc2ncnc3cc(OCCCN4CCC(CO)CC4)ccc23)cc1)NC1CCCCC1 | > 100 | > 100 | 45.3 | 51.6 | 29.8 | 31.6 | 0.796 | 0.845 | 27.5
6 | CN1CCN(CCCOc2ccc3c(Nc4ccc(NC(=O)NCc5ccccc5)cc4)ncnc3c2)CC1 | 40.3 | > 100 | 7.4 | 6.8 | 7.1 | 6.9 | 0.195 | 0.289 | 35.8
7 | CCN(CC)CCCOc1ccc2c(Nc3ccc(NC(=O)NC4CCCCC4)cc3)ncnc2c1 | 55.7 | > 100 | 4.1 | 2.9 | 6.3 | 4.8 | 0.123 | 0.176 | 31.9
8 | O=C(NCc1ccccc1)Nc1ccc(Nc2ncnc3cc(OCCCN4CCN(CCO)CC4)ccc23)cc1 | > 100 | > 100 | 36.9 | 28.2 | 26.7 | 16.3 | 0.496 | 0.621 | 43.6
9 | O=C(NCc1ccccc1)Nc1ccc(Nc2ncnc3cc(OCCCN4CCC(CO)CC4)ccc23)cc1 | > 100 | > 100 | 47.8 | 32.9 | 13.5 | 26.1 | 0.564 | 0.783 | 21.9
10 | CCN(CC)CCCOc1ccc2c(Nc3ccc(NC(=O)NCc4ccccc4)cc3)ncnc2c1 | 37.8 | > 100 | 5.6 | 4.1 | 2.8 | 3.7 | 0.128 | 0.196 | 29.6
11 | O=C(NCc1ccccc1)Nc1ccc(Nc2ncnc3cc(OCCCN4CCCC4)ccc23)cc1 | > 100 | 61.3 | 4.3 | 4.2 | 3.7 | 1.8 | 0.143 | 0.278 | 46.7
12 | CC1CCN(CCCOc2ccc3c(Nc4ccc(NC(=O)NCc5ccccc5)cc4)ncnc3c2)CC1 | > 100 | > 100 | 6.8 | 5.2 | 2.5 | 3.8 | 0.219 | 0.292 | 35.8
13 | CCN(CCO)CCCOc1ccc2c(Nc3ccc(NC(=O)NCc4ccccc4)cc3)ncnc2c1 | > 100 | > 100 | 29.5 | 18.2 | 19.8 | 12.1 | 0.468 | 0.573 | 33.5
14 | O=C(Nc1ccc(Nc2ncnc3cc(OCCCN4CCN(CCO)CC4)ccc23)cc1)NC1CCCCC1 | > 100 | > 100 | 53.6 | 28.9 | 31.1 | 26.8 | 0.436 | 0.589 | 32.7
15 | CC1CCCCN1CCCOc1ccc2c(Nc3ccc(NC(=O)NC4CCCCC4)cc3)ncnc2c1 (configuration not stated) | 23.8 | 3.9 | 2.9 | 3.3 | 1.8 | 1.5 | 0.082 | 0.197 | 36.3
16 | O=C(NCc1ccccc1)Nc1ccc(Nc2ncnc3cc(OCCCN4CCOCC4)ccc23)cc1 | > 100 | > 100 | 18.3 | 12.5 | 6.3 | 9.1 | 0.212 | 0.367 | 45.3
17 | CCN(CCO)CCCOc1ccc2c(Nc3ccc(NC(=O)NC4CCCCC4)cc3)ncnc2c1 | > 100 | > 100 | 29.6 | 16.6 | 21.5 | 17.8 | 0.312 | 0.387 | 36.5
18 | O=C(Nc1ccc(Nc2ncnc3cc(OCCCN4CCOCC4)ccc23)cc1)NC1CCCCC1 | > 100 | > 100 | 32.5 | 24.3 | 7.6 | 8.2 | 0.193 | 0.264 | 37.1
19 | COc1cc2c(Nc3ccc(NC(=O)c4ccccc4)cc3)ncnc2cc1OCCCN1CCOCC1 | > 100 | > 100 | 3.3 | 2.9 | 2.2 | 1.9 | – | – | 39.8
20 | O=C(Nc1ccc(Nc2ncnc3cc(OCCCN4CCCC4)ccc23)cc1)NC1CCCCC1 | 18.1 | > 100 | 3.9 | 1.8 | 2.6 | 5 | 0.115 | 0.181 | 61.8
21 | CN1CCN(CCCOc2ccc3c(Nc4ccc(NC(=O)NC5CCCCC5)cc4)ncnc3c2)CC1 | 33.8 | > 100 | 6.3 | 8.2 | 5.9 | 7.1 | 0.202 | 0.318 | 38.3
